Results reported in ChEMBL document CHEMBL4732155 (Eur J Med Chem, 2021).
Activity calls are given as the source filed them. The calls are words filed in the database; no cut-off is given here.

How the values were obtained:
[1] = molecular target: T1, Transitional endoplasmic reticulum ATPase (Homo sapiens, UniProt P55072); test: Inhibition of His6-tagged p97 (unknown origin) expressed in Escherichia coli BL21 (DE3) assessed as reduction in ATPase activity measured after 60 mins by biomol green reagent based assay
Method in brief: (§1)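 His6-p97 expressed in E. coli BL21(DE3), purified by Ni-NTA and gel filtration (500–600 kDa fractions, ≥95% pure). Phosphate read by Biomol Green at 635 nm. Eight-dose titrations; IC50 from six replicates. Thiol tests added DTT or cysteine during preincubation.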
Target sequence in this assay (P55072 whole entry): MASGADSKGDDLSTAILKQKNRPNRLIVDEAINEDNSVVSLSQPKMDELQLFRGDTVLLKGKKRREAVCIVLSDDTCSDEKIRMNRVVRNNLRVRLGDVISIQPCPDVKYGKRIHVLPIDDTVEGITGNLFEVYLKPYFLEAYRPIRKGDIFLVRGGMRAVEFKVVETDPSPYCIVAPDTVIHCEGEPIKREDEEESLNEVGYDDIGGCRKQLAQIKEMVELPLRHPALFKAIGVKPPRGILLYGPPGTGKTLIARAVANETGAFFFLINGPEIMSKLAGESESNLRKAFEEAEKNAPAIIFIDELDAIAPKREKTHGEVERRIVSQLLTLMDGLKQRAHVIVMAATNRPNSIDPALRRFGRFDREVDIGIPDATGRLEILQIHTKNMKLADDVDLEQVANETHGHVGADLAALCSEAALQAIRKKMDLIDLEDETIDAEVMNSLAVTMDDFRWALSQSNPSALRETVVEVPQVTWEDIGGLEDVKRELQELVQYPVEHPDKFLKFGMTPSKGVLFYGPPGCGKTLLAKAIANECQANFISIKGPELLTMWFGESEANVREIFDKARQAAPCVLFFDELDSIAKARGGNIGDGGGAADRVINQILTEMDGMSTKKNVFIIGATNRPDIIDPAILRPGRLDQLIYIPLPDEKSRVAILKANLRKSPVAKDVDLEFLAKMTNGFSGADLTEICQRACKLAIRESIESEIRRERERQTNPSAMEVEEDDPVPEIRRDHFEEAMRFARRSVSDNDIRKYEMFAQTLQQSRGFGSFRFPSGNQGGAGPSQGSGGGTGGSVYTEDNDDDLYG

[2] = Selectivity ratio of IC50 for inhibition of proteasomal turnover of p97-independent ODD-luciferase reporter substrate in human HeLa cells to IC50 for inhibition of p97 in human HeLa cells assessed as reduction in proteasomal turnover of p97-dependent reporter substrate UbG76V-GFP
Method in brief: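 HeLa cells stably carrying both UbG76V-GFP and ODD-Luc, in DMEM with 2.5% FBS, received 4 μM MG132 for 60 min at 37°C. After PBS washes they got cycloheximide plus compound for 120 min at 37°C. GFP was read by confocal imaging, then luminescence after D-luciferin (10 min, r.t.). IC50s for each reporter came from quadruplicates.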

[3] = molecular target: T1, Transitional endoplasmic reticulum ATPase; test: Inhibition of His6-tagged p97 (unknown origin) expressed in Escherichia coli BL21 (DE3) assessed as reduction in ATPase activity measured after 60 mins in presence of cysteine by biomol green reagent based assay; method in brief: as §1
Target sequence in this assay (P55072 2-806 limits assumed): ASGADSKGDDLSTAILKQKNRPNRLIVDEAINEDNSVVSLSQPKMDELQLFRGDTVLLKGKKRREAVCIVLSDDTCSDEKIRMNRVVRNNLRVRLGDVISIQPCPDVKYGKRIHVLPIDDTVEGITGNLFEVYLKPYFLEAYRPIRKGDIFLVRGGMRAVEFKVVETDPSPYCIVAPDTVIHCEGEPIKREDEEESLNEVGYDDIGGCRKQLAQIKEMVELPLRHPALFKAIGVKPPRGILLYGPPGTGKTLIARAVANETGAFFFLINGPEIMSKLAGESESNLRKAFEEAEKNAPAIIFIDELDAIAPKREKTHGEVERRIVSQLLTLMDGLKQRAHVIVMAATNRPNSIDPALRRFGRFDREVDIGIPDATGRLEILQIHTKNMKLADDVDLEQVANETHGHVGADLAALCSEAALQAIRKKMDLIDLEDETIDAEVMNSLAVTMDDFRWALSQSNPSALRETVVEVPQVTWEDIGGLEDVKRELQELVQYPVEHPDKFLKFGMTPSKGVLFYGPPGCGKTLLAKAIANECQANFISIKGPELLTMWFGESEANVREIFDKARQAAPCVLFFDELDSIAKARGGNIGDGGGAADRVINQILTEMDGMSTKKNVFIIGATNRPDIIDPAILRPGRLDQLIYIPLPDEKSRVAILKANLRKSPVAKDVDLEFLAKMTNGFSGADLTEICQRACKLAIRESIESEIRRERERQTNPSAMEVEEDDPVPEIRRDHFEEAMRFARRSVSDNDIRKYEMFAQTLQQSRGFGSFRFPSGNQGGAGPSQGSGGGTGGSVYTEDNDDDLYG

[4] = molecular target: T1, Transitional endoplasmic reticulum ATPase; test: Binding affinity to His6-tagged p97 (unknown origin) expressed in Escherichia coli BL21 (DE3) assessed as Cys522-adduct formation by tandem mass spectrometry
Target sequence in this assay (P55072 2-806 limits assumed): as above

[5] = Inhibition of His6-tagged p97 C522T mutant (unknown origin) expressed in Escherichia coli BL21 (DE3) assessed as reduction in ATPase activity measured after 60 mins by biomol green reagent based assay; design: species or system Homo sapiens; method in brief: as §1
[6] = tested on: HeLa; test: Antiproliferative activity against human HeLa cells after 48 hrs by celltiter-glo luminescence assay; format: functional, cell-based
[7] = tested on: RPMI-8226; test: Antiproliferative activity against human RPMI-8226 cells after 48 hrs by celltiter-glo luminescence assay; format: functional, cell-based; conditions: RPMI-8226, 48 h
[8] = tested on: HCT-116; test: Antiproliferative activity against CB-5083-resistant human HCT-116 cells after 48 hrs by celltiter-glo luminescence assay; format: functional, cell-based
Method in brief: (§2)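 CellTiter-Glo viability in HCT116 lines carrying resistance mutations in p97 (CB-5083-resistant: D649A/T688A; NMS-873-resistant: A530T). Cells seeded at 750 or 3000/well within the linear range of a per-line standard curve, in DMEM with 5% FBS. Treated 24 h after seeding with eight three-fold dilutions for 48 h. IC50 from percent growth versus DMSO control; mean ± SEM of four replicate experiments.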

[9] = tested on: HCT-116; test: Antiproliferative activity against NMS-873-resistant human HCT-116 cells after 48 hrs by celltiter-glo luminescence assay; format: functional, cell-based; method in brief: as §2
[10] = Effect on PLEC expression in human HCT-116 cells at 15 uM measured after 6 hrs by LC-MS/MS analysis relative to control; format: functional
Method in brief: (§3)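 HCT116 cells treated 6 h with DMSO, 15 μM or 30 μM compound, then pelleted. Peptides (1 μg) separated on a 25 cm C18 nano-column with a 136 min gradient and analysed by label-free LC-MS/MS on an Orbitrap Eclipse. Searched against the UniProt human database and quantified from normalized abundance. Two independent biological replicates per group; log2 fold change versus DMSO, p < 0.05.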

[11] = Effect on EPPK1 expression in human HCT-116 cells at 15 uM measured after 6 hrs by LC-MS/MS analysis relative to control; format: functional; method in brief: as §3
[12] = Effect on BRIX1 expression in human HCT-116 cells at 15 uM measured after 6 hrs by LC-MS/MS analysis relative to control; format: functional; method in brief: as §3
[13] = Effect on PRKRIR expression in human HCT-116 cells at 15 uM measured after 6 hrs by LC-MS/MS analysis relative to control; format: functional; method in brief: as §3
[14] = Effect on KNTC1 expression in human HCT-116 cells at 15 uM measured after 6 hrs by LC-MS/MS analysis relative to control; format: functional; method in brief: as §3
[15] = Effect on AUP1 expression in human HCT-116 cells at 15 uM measured after 6 hrs by LC-MS/MS analysis relative to control; format: functional; method in brief: as §3
[16] = Effect on EPPK1 expression in human HCT-116 cells at 30 uM measured after 6 hrs by LC-MS/MS analysis relative to control; format: functional; method in brief: as §3
[17] = Effect on SQSTM1 expression in human HCT-116 cells at 30 uM measured after 6 hrs by LC-MS/MS analysis relative to control; format: functional; method in brief: as §3
[18] = Effect on BRIX1 expression in human HCT-116 cells at 30 uM measured after 6 hrs by LC-MS/MS analysis relative to control; format: functional; method in brief: as §3
[19] = Effect on PRKRIR expression in human HCT-116 cells at 30 uM measured after 6 hrs by LC-MS/MS analysis relative to control; format: functional; method in brief: as §3
[20] = Effect on LAMP1 expression in human HCT-116 cells at 30 uM measured after 6 hrs by LC-MS/MS analysis relative to control; format: functional; method in brief: as §3
[21] = Effect on KEAP1 expression in human HCT-116 cells at 30 uM measured after 6 hrs by LC-MS/MS analysis relative to control; format: functional; method in brief: as §3
[22] = Effect on AUP1 expression in human HCT-116 cells at 30 uM measured after 6 hrs by LC-MS/MS analysis relative to control; format: functional; method in brief: as §3
[23] = Effect on AP2M1 expression in human HCT-116 cells at 30 uM measured after 6 hrs by LC-MS/MS analysis relative to control; format: functional; method in brief: as §3

Compound: C=CC(=O)Nc1ncnc2c1c(-c1ccccc1)nn2C(C)(C)C
- IC50 [1]: 0.6 µM
- Selectivity ratio [2]: 20
- inhibition [3]: Active
- Activity [4]: Active
- IC50 [5]: 82 µM
- IC50 [6]: 6.1 µM
- IC50 [7]: 3.4 µM
- Activity [8]: Active
- Activity [9]: Active
- log2FC [10]: 0.33
- log2FC [11]: 0.38
- log2FC [12]: 0.52
- log2FC [13]: 0.69
- log2FC [14]: -0.43
- log2FC [15]: -0.39
- log2FC [16]: 0.64
- log2FC [17]: 0.97
- log2FC [18]: 0.7
- log2FC [19]: 0.68
- log2FC [20]: -0.66
- log2FC [21]: -1.03
- log2FC [22]: -0.43
- log2FC [23]: -0.38
